Source: ChEMBL document CHEMBL3994571, “Caffeoyl Triterpenoid Esters as Potential Anti-ischemic Stroke Agents from Celastrus orbiculatus” (J Nat Prod, 2016)
Activity calls are given as the source filed them. The rule behind the calls is not given here.

Tests used:
SH-SY5Y [1] = experiment: Neuroprotective activity against oxygen glucose deprivation-induced cell death in human SH-SY5Y cells assessed as increase in cell viability at 10 uM treated at beginning of 24 hrs reoxygenation period by MTT assay; type: functional, cell-based
Procedure, shortened: (§1)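 SH-SY5Y cells seeded at 2 × 10⁴ cells/well. Medium replaced by glucose-free EBSS (pH 7.4), then 1 h hypoxia (85% N₂, 10% H₂, 5% CO₂, 37 °C). Reoxygenated under normal culture for 24 h, compound added at start of reoxygenation. MTT read at 490 nm, given as % of non-OGD control. Mean ± SEM from three independent experiments.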

Rattus norvegicus [2] = experiment: Neuroprotective activity against middle cerebral artery occlusion-induced Sprague-Dawley rat ischemic stroke model assessed as reduction in neurological score at 10 mg/kg, iv dosed 2 hrs post onset of ischemia measured after 24 hrs of reperfusion […]; type: functional, organism-based
Procedure, shortened: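 Male Sprague-Dawley rats, 230–280 g, given 2 h filament MCAO under chloral hydrate anaesthesia, then reperfused. Edaravone as positive control. After 24 h reperfusion, deficits rated by modified Neurological Severity Score on an 18-point scale (motor, visual, tactile); higher means worse. n = 11–14.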

SH-SY5Y [3] = experiment: Neuroprotective activity against oxygen glucose deprivation-induced cell death in human SH-SY5Y cells assessed as increase in cell viability treated at beginning of 24 hrs reoxygenation period by MTT assay; type: functional, cell-based; procedure, shortened: as §1
SH-SY5Y [4] = experiment: Cytotoxicity against human SH-SY5Y cells at 1 to 10 uM after 24 hrs by MTT assay; type: cell-based
Procedure, shortened: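 SH-SY5Y cells grown in 1:1 MEM/F12 with 10% FBS and penicillin/streptomycin at 37 °C, 5% CO₂. Seeded at 2 × 10⁴ cells/well. Normal cells without OGD exposed to compound. Viability by MTT: 3 h at 37 °C in dark, formazan dissolved in DMSO, absorbance at 490 nm.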

SH-SY5Y [5] = experiment: Neuroprotective activity against oxygen glucose deprivation-induced cell death in human SH-SY5Y cells assessed as cell viability at 10 uM treated at beginning of 24 hrs reoxygenation period by MTT assay (reference value: 55.05 +/- 2.03%); type: functional; details: read-out: Activity; procedure, shortened: as §1
SH-SY5Y [6] = experiment: Neuroprotective activity in human SH-SY5Y cells assessed as reduction in oxygen glucose deprivation-induced morphological damage at 5 to 10 uM treated at beginning of 24 hrs reoxygenation period; type: functional, cell-based
Procedure, shortened: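 SH-SY5Y cells exposed to 1 h OGD in glucose-free EBSS (pH 7.4) under 85% N₂/10% H₂/5% CO₂ at 37 °C, then 24 h reoxygenation. Compound added after OGD at reoxygenation onset. Dendrite fragmentation and cell number assessed by morphological observation.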

Rattus norvegicus [7] = experiment: Neuroprotective activity against middle cerebral artery occlusion-induced Sprague-Dawley rat ischemic stroke model assessed as decrease in brain infarct volume at 10 mg/kg, iv dosed 2 hrs post onset of ischemia measured after 24 hrs of reperfusion by TTC staining based assay relative to control; type: functional; design: scale not given: the % may be the effect or the level left
Procedure, shortened: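 Male Sprague-Dawley rats, 230–280 g, under chloral hydrate (400 mg/kg i.p.). Left MCA occluded 2 h by 4-0 nylon filament, then reperfused; body temperature kept at 37.0 ± 0.5 °C. Edaravone as positive control. After 24 h reperfusion, 2 mm coronal sections stained with 1% TTC for 15 min, then fixed in 4% paraformaldehyde. White tissue scored as infarct. n = 11–14.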

Question: What does the source list for `C[C@H]1C(=O)CC[C@@H]2[C@]1(C)CC[C@H]1[C@@]2(C)CC[C@@]2(C)[C@@H]3C[C@](C)(COC(=O)/C=C/c4ccc(O)c(O)c4)CC[C@]3(C)CC[C@]12C`?
Answer: Activity (SH-SY5Y [1]): Active; Activity (Rattus norvegicus [2]): Active; Activity (SH-SY5Y [3]): Dose-dependent effect; Activity (SH-SY5Y [4]): Non-Toxic; viability at 10 µM (SH-SY5Y [5]): 115%; Activity (SH-SY5Y [6]): Active; Activity (Rattus norvegicus [7]): 14.2%

Question: For `C[C@H]1C(=O)CC[C@@H]2[C@]1(C)CC[C@H]1[C@@]2(C)CC[C@@]2(C)[C@@H]3C[C@](C)(COC(=O)/C=C/c4ccc(O)cc4)CC[C@]3(C)CC[C@]12C`, which Activity (SH-SY5Y [1]) is on record?
Answer: inactive
